# In PubChem BioAssay:
# Calls of active or inactive are those of the source.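 The calls were made as follows, unless noted: active = inhibition at or above 50% at 10 µM; inactive = inhibition below 50%.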
# What was measured:
# [1] = inhibitors of TNFa-induced NFkB p65 translocation, primary screen, imaging, HUVEC, MLSMR starter and 10KST1 sets (AID 438;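 active = inhibition above 20% together with a positive visual image hit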;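 also: compound added about 3h40 before a 20 min TNFalpha stimulation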;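 as to inhibition: signal is the nuclear over cytoplasmic p65 intensity ratio per well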); details: HUVEC TNFa-induced p65 nuclear translocation; cell count: measured here: nuclei count (cytotoxicity indicator), at 2.08 µM; inhibition: at 2 µM, stronger effect = higher value, 0% TNFa-plus-vehicle, 100% no-TNFa wells
# [2] = inhibitors of mutant huntingtin aggregation, primary screen, imaging, exon1htt(103Q)mCFP cells, high-content imaging (AID 483;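 active = visual image review flags a hit and inhibition of aggregation exceeds 20%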;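 also: compound exposure lasted 3 days before fixation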;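 as to nuclei count: percent of the per-plate median nuclei count of sample wells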); details: exon1htt(103Q)mCFP cell line, aggregate imaging, at 2 µM; inhibition of aggregation: stronger effect = higher value; nuclei count: measured here: cell count, toxicity
# [3] = inhibitors of E-selectin induction by TNFa, primary screen, imaging, HUVEC, immunofluorescence, MLSMR starter and 10KST1 sets (AID 487;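 active = visually confirmed hit in the image check and inhibition above 20%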;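 as to inhibition: signal is fraction of cell area covered by stained E-selectin grains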;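 as to nuclei count: 100% = median nuclei count of all wells on the same plate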); details: HUVEC TNFalpha-induced E-selectin immunofluorescence imaging, at 2 µM; inhibition: stronger effect = higher value; nuclei count: measured here: cell number, toxicity
# [4] = target: Voltage-gated potassium channel subunit beta-2 (Rattus norvegicus) (UniProt P62483); assay: KvBeta enzyme negative modulators, primary screen, biochemical, NADPH fluorescence (AID 622;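 active = fluorescence slope higher than the sample average by over 3 SD, cut at about -0.22 in these data, passing the limit was not always enough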;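 also: slope of raw intensity against log time taken from 70 to 1610 s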); details: recombinant KvBeta, 4-cyanobenzaldehyde reduction, at 10 µM, stronger effect = higher value
# Sequence of Voltage-gated potassium channel subunit beta-2 (Rattus norvegicus) (P62483 whole entry, looked up): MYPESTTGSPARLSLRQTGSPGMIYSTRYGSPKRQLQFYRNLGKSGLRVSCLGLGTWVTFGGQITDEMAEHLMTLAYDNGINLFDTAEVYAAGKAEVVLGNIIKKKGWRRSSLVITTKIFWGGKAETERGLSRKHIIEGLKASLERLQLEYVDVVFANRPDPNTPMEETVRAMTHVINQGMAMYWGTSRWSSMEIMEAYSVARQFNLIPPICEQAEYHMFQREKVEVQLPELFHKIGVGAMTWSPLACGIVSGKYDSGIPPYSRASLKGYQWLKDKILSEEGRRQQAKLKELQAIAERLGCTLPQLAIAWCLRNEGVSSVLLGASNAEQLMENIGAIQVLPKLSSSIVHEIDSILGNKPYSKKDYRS
# [5] = target: Voltage-gated potassium channel subunit beta-2 (Rattus norvegicus) (UniProt P62483); assay: KvBeta positive modulators, primary screen, biochemical, NADPH fluorescence (AID 623;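 active = NADPH fluorescence slope more negative than the mean of all samples by about 3 SD, 99.7% confidence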;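 also: fluorescence intensity change per second fitted from 20 to 320 s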); details: Recombinant KvBeta, NADPH fluorescence decrease slope, 10 min; at 10 µM; stronger effect = lower value
# [6] = target: Muscarinic acetylcholine receptor M4 (Homo sapiens) (UniProt P08173); assay: compounds altering M4/GIRK thallium flux, either direction, primary screen, M4 allosteric agonist project, cell-based, HEK293 M4/GIRK, BTC-AM (AID 625;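 active = fluorescence slope after compound addition differing from the mean of all tested samples at 99.7% confidence, mostly higher but some lower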;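 also: thallium influx through GIRK channels coupled to M4 in HEK293 cells with BTC-AM dye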); details: at 10 µM, actives lie on both sides
# Sequence of Muscarinic acetylcholine receptor M4 (Homo sapiens) (P08173 whole entry, looked up): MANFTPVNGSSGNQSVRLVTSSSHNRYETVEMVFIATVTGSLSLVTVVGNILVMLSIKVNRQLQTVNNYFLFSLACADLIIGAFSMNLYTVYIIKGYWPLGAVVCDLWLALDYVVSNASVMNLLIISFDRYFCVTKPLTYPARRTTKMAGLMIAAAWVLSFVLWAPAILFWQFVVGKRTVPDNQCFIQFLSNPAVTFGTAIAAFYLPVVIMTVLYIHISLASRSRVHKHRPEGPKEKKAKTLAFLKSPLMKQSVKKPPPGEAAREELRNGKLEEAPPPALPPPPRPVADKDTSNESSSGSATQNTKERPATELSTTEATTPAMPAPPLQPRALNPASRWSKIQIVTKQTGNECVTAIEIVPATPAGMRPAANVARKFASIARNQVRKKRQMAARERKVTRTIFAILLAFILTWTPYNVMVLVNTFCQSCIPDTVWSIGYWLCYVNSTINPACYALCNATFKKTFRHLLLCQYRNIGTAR
# Procedure, shortened: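 Material – HEK293 cells with M4 receptor and GIRK channels · Buffer or medium – pH 7.3 thallium assay buffer · Doses – one dose, 10 µM final · Timing – cells overnight at 37 °C, BTC-AM loading 1 h, reads 2 min total · Measured by – kinetic fluorescence with BTC-AM dye · Controls – carbachol and DMSO controls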
# [7] = inhibitors of Sendai virus-induced IRF3 signaling, primary screen, TLR/RLR signaling modifier project, cell-based, Sendai virus stimulus, luciferase, 10K MLSCN set (AID 602276); details: HEK293 RL24 IRF3 luciferase reporter, at 10 µM, stronger effect = higher value;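 also: firefly luciferase from ISG56 promoter only with Renilla not read in this screen; 0% = Sendai virus plus DMSO and 100% = medium plus DMSO without virus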
# [8] = inhibitors of poly I:C-induced TLR3 signaling, primary screen, cell-based, poly I:C stimulus, luciferase, 10K MLSCN set (AID 602277;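 active = inhibition of the reporter signal at or above 50%; inactive = inhibition below 50%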); details: HEK293-TLR3 RL24 IRF3 luciferase reporter, at 10 µM, stronger effect = higher value
Structure (SMILES),cell count [1],inhibition [1],inhibition of aggregation [2],nuclei count [2],inhibition [3],nuclei count [3],fluorescence slope [4],NADPH fluorescence slope [5],fluorescence slope [6],inhibition [7],inhibition [8]
COc1cc(C(=O)N2CCCC(c3nc(-c4cccs4)no3)C2)cc(OC)c1OC (centres undefined),709,-19.4% (inactive),4.4% (inactive),89%,-30.6% (inactive),101%,-0.508 (inactive),-0.000226 (inactive),0.00584 (inactive),13.5% (inactive),12.8% (inactive)
CCCc1cc(=O)n2[nH]cnc2n1,285,11.4% (inactive),-16% (inactive),80%,-11.2% (inactive),101%,-0.285 (inactive),-1.5e-05 (inactive),0.00663 (inactive),11% (inactive),19.9% (inactive)
NC(=O)C1(N2CCCCC2)CCN(Cc2ccccc2Cl)CC1,438,0.3% (inactive),-1% (inactive),98%,3.4% (inactive),103%,-0.233 (inactive),-2.8e-05 (inactive),0.0052 (inactive),12.3% (inactive),19.9% (inactive)
Cn1c(NCc2cccc(Br)c2)nc2ccccc21,337,-4.7% (inactive),3% (inactive),103%,-6.9% (inactive),139%,-0.528 (inactive),-2.6e-05 (inactive),0.00491 (inactive),8.28% (inactive),14.2% (inactive)
CCn1ncc(C2=NOC(C(=O)NCc3ccc(Cl)cc3)C2)c1C (centres undefined),576,13.4% (inactive),-30.2% (inactive),36.3%,-240% (inactive),102%,-0.421 (inactive),2.6e-05 (inactive),0.0055 (inactive),2.33% (inactive),86.7% (active)
CCN(CC)c1ccc2c(c1)C(=O)N(C)C2=O,580,-1.9% (inactive),-5.6% (inactive),92.2%,-49% (inactive),104%,-0.417 (inactive),-6.9e-05 (inactive),0.00562 (inactive),-6.87% (inactive),-37.5% (inactive)
Cc1ccc(NC(=O)CSc2nnc(NC(=O)CN3CCOCC3)s2)cc1,294,-10% (inactive),-0.1% (inactive),27.7%,-43.2% (inactive),106%,-0.438 (inactive),-7.3e-05 (inactive),0.00533 (inactive),12.7% (inactive),22.7% (inactive)
O=C1CCc2nc3sc4c(c3c(=O)n2N1)CCCC4,667,-18.1% (inactive),-14% (inactive),104%,37.8% (inactive),98.8%,-0.424 (inactive),4.4e-05 (inactive),0.00678 (inactive),-2.82% (inactive),-5.12% (inactive)
O=C(Nc1nncs1)c1ccccc1NS(=O)(=O)c1cccs1,326,21.9% (inactive),5.1% (inactive),111%,-44.6% (inactive),108%,-0.0751 (inactive),-1.1e-05 (inactive),0.00575 (inactive),-6.81% (inactive),-4.84% (inactive)
O=C(Nc1ncnc2sc3c(c12)CCCCC3)c1ccco1,260,-7% (inactive),32.4% (active),85.3%,62.2% (inactive),65.2%,-0.542 (inactive),-1.4e-05 (inactive),0.0064 (inactive),21.8% (inactive),22.6% (inactive)
c1ccc(-c2cc3c(nn2)CCc2nonc2-3)cc1,339,2.4% (inactive),19.1% (inactive),100%,-9.2% (inactive),111%,-0.543 (inactive),-0.00017 (inactive),0.00417 (inactive),-15.2% (inactive),-31.9% (inactive)
CCOC(=O)C(C)On1c(SC(C)C(=O)OCC)nc2ccccc2c1=O (centres undefined),808,-3.9% (inactive),10.3% (inactive),103%,-57.6% (inactive),107%,-0.582 (inactive),-5.7e-05 (inactive),0.0065 (inactive),20% (inactive),20% (inactive)
CC(=O)NCC(=O)OC(C)C(=O)Nc1ccc(C(C)=O)cc1 (centres undefined),413,-12.7% (inactive),6.4% (inactive),116%,-12.6% (inactive),115%,-0.591 (inactive),-4.9e-05 (inactive),0.0073 (inactive),-0.376% (inactive),0.897% (inactive)
CCCC(C)C1C(C#N)=C(N)Oc2cc(C)oc(=O)c21 (centres undefined),396,-15.6% (inactive),-2.4% (inactive),68.3%,-185% (inactive),134%,-0.455 (inactive),-9.5e-05 (inactive),0.00507 (inactive),18.1% (inactive),18.7% (inactive)
CCOc1cccc(Oc2ccc(C(F)(F)F)cn2)c1,664,-8% (inactive),-17.4% (inactive),120%,8.4% (inactive),97.3%,-0.526 (inactive),1.7e-05 (inactive),0.00424 (inactive),5.91% (inactive),3.43% (inactive)
O=C(COc1ccccc1Cl)N1CCCC1,236,11.7% (inactive),-1.6% (inactive),83.7%,-66.3% (inactive),152%,-0.528 (inactive),2.9e-05 (inactive),0.00495 (inactive),-16% (inactive),-18.4% (inactive)
Brc1ccc(-c2nnc3sc(CN4CCC5(CC4)OCCO5)cn23)cc1,414,3.2% (inactive),-6.9% (inactive),112%,-185% (inactive),130%,-0.57 (inactive),-1.2e-05 (inactive),0.00615 (inactive),11.1% (inactive),14% (inactive)
COc1cc(NC(=O)c2ccc(COCC(F)(F)F)o2)cc(OC)c1OC,753,-11.9% (inactive),-25% (inactive),116%,-71% (inactive),118%,-0.553 (inactive),-4.6e-05 (inactive),0.00529 (inactive),15.8% (inactive),24.7% (inactive)
Cc1nc(CNS(=O)(=O)c2ccc3c(c2)OCCO3)cs1,309,0.5% (inactive),10.1% (inactive),106%,12.1% (inactive),110%,-0.568 (inactive),-2.7e-05 (inactive),0.00404 (inactive),-8.22% (inactive),-38.6% (inactive)
O=C(c1ccccc1)c1ccc2nc[nH]c2c1,762,-1.2% (inactive),-14.8% (inactive),94.7%,-48.9% (inactive),128%,-0.571 (inactive),-3.1e-05 (inactive),0.00464 (inactive),-13.6% (inactive),-34.9% (inactive)
CCC(=O)N1CCc2cc(OC)c(OC)cc2C1COc1ccc(C(=O)OC)cc1 (centres undefined),767,-20.4% (inactive),-5.1% (inactive),128%,36.5% (inactive),108%,-0.543 (inactive),-2e-05 (inactive),0.00388 (inactive),23.8% (inactive),6.29% (inactive)
Cc1ccc(CNC(=O)C2CCCN(S(=O)(=O)c3cccnc3)C2)cc1 (centres undefined),313,-3.9% (inactive),-2.8% (inactive),89.2%,-250% (inactive),88.5%,-0.573 (inactive),2.7e-05 (inactive),0.00508 (inactive),-3.78% (inactive),-7.01% (inactive)
CCOC(=O)CSc1nnc(CNC(=O)c2cccs2)n1-c1cc(OC)ccc1OC,521,-3.3% (inactive),-5.1% (inactive),103%,-7.4% (inactive),95.1%,-0.545 (inactive),-2.7e-05 (inactive),0.00509 (inactive),0.513% (inactive),17.5% (inactive)
CCOC(=O)c1c(NC(=O)CSc2nnc(-c3ccc(OC)cc3)o2)sc2c1CCC2,705,-10.9% (inactive),-10.3% (inactive),113%,-10.2% (inactive),91.1%,-0.56 (inactive),-9.6e-07 (inactive),0.0094 (inactive),0.872% (inactive),5.8% (inactive)
Nc1nonc1-c1noc(CCCCCN2C(=O)c3ccccc3C2=O)n1,221,6.9% (inactive),-10.5% (inactive),91%,9.5% (inactive),88%,-0.522 (inactive),-2.2e-05 (inactive),0.00407 (inactive),-4.73% (inactive),-15.6% (inactive)
CN(C)S(=O)(=O)c1ccc(C(=O)N2CCC(c3nc4ccccc4o3)CC2)cc1,468,8.2% (inactive),-9.7% (inactive),103%,40.1% (inactive),95%,-0.427 (inactive),-9.6e-05 (inactive),0.00556 (inactive),10.5% (inactive),12.2% (inactive)
Cc1ccnc(NS(=O)(=O)c2ccc(N=CC3=C(O)CC(C)(C)CC3=O)cc2)n1,395,2.5% (inactive),-9% (inactive),79.4%,7.7% (inactive),110%,-0.474 (inactive),9.9e-06 (inactive),0.00511 (inactive),7.45% (inactive),1.62% (inactive)
CC1(C)CC(=O)c2cnc(NC(=O)CSc3nc4ccccc4o3)nc2C1,257,-5.5% (inactive),-24.6% (inactive),87.1%,-79.9% (inactive),107%,-0.294 (inactive),-1.5e-05 (inactive),0.00793 (inactive),-3.99% (inactive),20% (inactive)
Cc1cc(C)n(-c2nc(C)nc3c2cnn3-c2ccccc2)n1,427,9.2% (inactive),-20.7% (inactive),97.3%,-60.5% (inactive),114%,-0.564 (inactive),-3.8e-05 (inactive),0.0087 (inactive),20.1% (inactive),20.4% (inactive)
